The results in this text go back to ChEMBL document CHEMBL1128569, “N-acyl-2-substituted-1,3-thiazolidines, a new class of non-narcotic antitussive agents: studies leading to the discovery of ethyl 2-[(2-methoxyphenoxy)methyl]-beta-oxothiazolidine-3-propanoate” (J Med Chem, 1995).

The test system of data set [1] is Cavia porcellus. Kind of data set: Antitussive activity by inhibition of irritant citric acid aerosol-induced coughing in guinea pig upon oral administration. In kind it is functional. The method, boiled down: (§1)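 Male guinea pigs (350-400 g) exposed in a box to 7.5% citric acid aerosol for 5 min, and coughs counted as the basal value. Next day, after overnight fasting, animals (6-8/dose) were gavaged with compound in water or 0.5% methyl cellulose (2 mL/kg) 1 h before re-exposure. Activity is the reduction in coughs versus the basal count. ED50 is the dose giving 50% reduction (Cochran and Snedecor).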

Data set [2] relates to Cavia porcellus. Kind of data set: Antitussive activity was evaluated by inhibition of irritant electrically-induced coughing in guinea pig trachea upon oral administration at 30 mg/kg. Type of data set: functional. The method, boiled down:
(§2)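 Guinea pigs under ketamine (10 mg/kg im) and xylazine (3 mg/kg im) anaesthesia, with an electrode wrapped around the trachea about 1.5 cm above the bifurcation and an indifferent electrode on the dorsal skin. Coughs during stimulation counted as the basal value. Groups of 6-8/dose were gavaged with compound in water or 0.5% methyl cellulose (2 mL/kg). Activity is the cough reduction versus basal. ED50 is the dose giving 50% reduction.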

Data set [3] can be described thus: Acute toxicity was determined in mice upon peroral administration. In kind it is organism-based. As to conditions: mouse, in vivo, po. The gist of the method: (§3)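 Swiss mice of both sexes, groups of six, dosed by gavage at several doses up to 1000 mg/kg. Compound dissolved in water or suspended in 0.5% carboxymethyl cellulose, 10 mL/kg. Deaths recorded over 1-7 days. LD50 obtained by logit transformation.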

Data set [4] has as its system Cavia porcellus. The experiment in a line: Antitussive activity was evaluated by inhibition of irritant aerosol-induced coughing by (po) administration in guinea pig. In kind it is functional. The gist of the method:
as §1

Data set [5] deals with Cavia porcellus. The experiment in a line: Antitussive activity was evaluated by inhibition of irritant electrically-induced coughing by (po) administration in guinea pig. Type of data set: functional. The method, boiled down:
as §2

Data set [6] is described as follows: Lethality in mice following p.o. administration. Type of data set: ADME, organism-based. The note with it: mouse, in vivo, po. The method, boiled down:
as §3

For data set [7], the system named is Cavia porcellus. The experiment in a line: Inhibition of irritant electrically-induced coughing in guinea pig trachea following p.o. administration. The note with it: po. Type of data set: functional. The gist of the method: as §2
In data set [8] the test system is Cavia porcellus. Kind of data set: Antitussive activity was evaluated by inhibition of irritant citric acid aerosol-induced coughing in guinea pig upon oral administration at 30 mg/kg dose. In kind it is functional. The gist of the method: as §1

For `CCOC(=O)CC(=O)N1CCS(=O)(=O)C1COc1ccccc1OC` (stereo unspecified), the 50% effective dose (ED50) (usually the dose that gives a 50% effect, or the effect in half of the subjects) with Cavia porcellus [1] was 28 mg/kg. Besides, in the data set with Cavia porcellus [2], the inhibition in vivo (in general, the relative decrease from the control value, in per cent) at 30 mg/kg is below 20%. Besides, the 50% lethal dose (LD50) – broadly, the dose at which mortality reaches 50% – in data set [3] is above 1000 mg/kg.

`COc1ccc2c(c1)[C@]13CCCC[C@@H]1[C@H](C2)N(C)CC3` [DEXTROMETHORPHAN]: the ED50 with Cavia porcellus [4] stood at 48 mg/kg; in the data set on Cavia porcellus [5] it was 16 mg/kg.

As for `COc1ccccc1OCC1SCCN1C(=O)CC(=O)O` (stereo unspecified), the ED50 in the data set on Cavia porcellus [1] came out at 20 mg/kg. Further, the inhibition in vivo at 30 mg/kg with Cavia porcellus [2] is below 20%. The molecule further showed a 50% lethal dose (LD50) in data set [3] above 1000 mg/kg.

On to `COc1ccccc1OCC1SCCN1C(=O)CSC(C)=O` (stereo unspecified) [GUAISTEINE], for which the values for the median effective dose (ED50) with Cavia porcellus [4] and in the data set with Cavia porcellus [5] were 26 mg/kg and 17 mg/kg, respectively. The LD50 in data set [6] was above 1000 mg/kg.

With `CCN(CC)CCNC(=O)CC(=O)N1CCSC1COc1ccccc1OC` (stereo unspecified), the 50% effect level with Cavia porcellus [1] (ED50) was put at a dose of 56 mg/kg. The same molecule had an inhibition in vivo at 30 mg/kg in the data set on Cavia porcellus [2] below 20%. In data set [3], this molecule had a median lethal dose (LD50) of 250 mg/kg.

For the molecule `COc1ccccc1OCC1SCCN1C(=O)CN1CCN(C)CC1.Cl.Cl` (stereo unspecified), the inhibition in vivo at 30 mg/kg with Cavia porcellus [2] was below 20%. Also, the LD50 in data set [3] is 818 mg/kg.

In the data set with Cavia porcellus [4], `CC(=O)SCC(=O)N1CCSC1CCc1ccccc1O` (stereo unspecified) yielded a median effective dose (ED50) of 61 mg/kg. For the same molecule, in data set [6], the LD50 is above 1000 mg/kg.

On to `COc1ccc2c3c1O[C@H]1[C@@H](O)C=C[C@H]4[C@@H](C2)N(C)CC[C@@]341.COc1ccc2c3c1O[C@H]1[C@@H](O)C=C[C@H]4[C@@H](C2)N(C)CC[C@@]341.O.O=P(O)(O)O.O=P(O)(O)O` [CODEINE PHOSPHATE], for which the ED50 in the data set on Cavia porcellus [4] was 29 mg/kg; in the data set with Cavia porcellus [5] it was 14 mg/kg.

`O=C(O)[C@@H]1CSC(CCc2ccccc2O)N1` (stereo partly specified) came in with a 50% effective dose (ED50) with Cavia porcellus [7] of 45 mg/kg. Also, the inhibition in vivo at 30 mg/kg in the data set on Cavia porcellus [8] is below 20%. In data set [3], this molecule returned an LD50 above 1000 mg/kg.

In the data set on Cavia porcellus [8], `CCOC(=O)C(=O)N1CCSC1COc1ccccc1OC` (stereo unspecified) had an inhibition in vivo at 30 mg/kg below 20%. The same molecule returned an LD50 in data set [3] above 1000 mg/kg.

In turn, `CC(=O)SCC(=O)N1CCSC1COc1ccccc1O` (stereo unspecified) returned a median effective dose (ED50) in the data set with Cavia porcellus [4] of 60 mg/kg. For the same molecule, the 50% lethal dose (LD50) in data set [6] is above 1000 mg/kg.

`O=C(O)[C@@H]1CSC(COc2ccccc2O)N1` (stereo partly specified) returned an inhibition in vivo at 30 mg/kg in the data set with Cavia porcellus [8] below 20%. The molecule further returned a 50% lethal dose (LD50) in data set [3] above 1000 mg/kg.

`COc1ccc(OCC2SCCN2C(=O)CSC(C)=O)cc1` (stereo unspecified): the 50% effective dose (ED50) with Cavia porcellus [5] turned out to be 19 mg/kg. Further, the 50% lethal dose (LD50) in data set [6] is above 1000 mg/kg.
